These results are taken from ChEMBL document CHEMBL1123501, “Inactivation of leukocyte elastase by aryl azolides and sulfonate salts. Structure-activity relationship studies” (J Med Chem, 1986).

SMILES strings stand for the structures. Calls of active or inactive are those of the source. No cut-off for these calls is given here.

For the first experiment, the target named is T1, Neutrophil elastase (Homo sapiens) (UniProt P08246).
T1 sequence (whole entry): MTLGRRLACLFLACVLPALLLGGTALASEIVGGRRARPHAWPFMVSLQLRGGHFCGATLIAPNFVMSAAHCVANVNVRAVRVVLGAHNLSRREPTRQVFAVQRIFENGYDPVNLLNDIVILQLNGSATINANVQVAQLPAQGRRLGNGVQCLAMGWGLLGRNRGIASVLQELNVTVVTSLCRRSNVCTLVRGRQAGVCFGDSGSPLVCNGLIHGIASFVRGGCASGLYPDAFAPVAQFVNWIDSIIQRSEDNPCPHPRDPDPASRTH
Briefly: Inhibitory activity against human Leukocyte elastase. In short, it runs like this: (§1)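 Human leukocyte elastase (enzyme stock 3.4 × 10⁻⁵ M in pH 5.5 acetate) incubated at 25 °C with inhibitor (DMSO stock 3.4 × 10⁻⁴ M) in Tris buffer pH 7.2. The inhibitor:enzyme ratio was 10–50. Aliquots taken over time were added to MeOSuc-Ala-Ala-Pro-Val-pNA (stock 3.15 × 10⁻² M). Residual activity was read at 410 nm for 2 min after 30 s, against a DMSO control.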
On to `O=C(Nc1cn(-c2cccc(F)c2)cn1)ON1C(=O)CCC1=O`, for which the K obs / 1 amounted to 823 M⁻¹ s⁻¹.

The compound `O=C(NCCc1ccccc1)n1ccnc1` showed a K obs / 1 of 35 M⁻¹ s⁻¹. Compound `COC(=O)C(Cc1ccccc1)NC(=O)S(=O)(=O)O` (racemic) had a K obs / 1 of 550 M⁻¹ s⁻¹. `COC(=O)C(Cc1cccc(F)c1)NC(=O)S(=O)(=O)O` (racemic) had a K obs / 1 of 57 M⁻¹ s⁻¹. The same measure, in the same setting: the value for `COC(=O)C(Cc1ccccc1)NC(=O)n1ccccc1=O` (centres undefined) was 2330 M⁻¹ s⁻¹; that for `O=C(NCCc1ccccc1)S(=O)(=O)O` was 4 M⁻¹ s⁻¹. As to `O=C(NCCc1cccc(C(F)(F)F)c1)n1ccnc1`, the K obs / 1 was found to be 483 M⁻¹ s⁻¹.

Compound `O=C(NCCc1cccc(F)c1)n1ccnc1` displayed a K obs / 1 of 38 M⁻¹ s⁻¹. `O=C(Nc1cn(-c2cccc(C(F)(F)F)c2)cn1)n1ccccc1=O` yielded a K obs / 1 of 11700 M⁻¹ s⁻¹. Compound `COC(=O)C(Cc1cccc(C(F)(F)F)c1)NC(=O)n1ccnc1` (centres undefined) returned a K obs / 1 of 1100 M⁻¹ s⁻¹. In the case of `COC(=O)C(Cc1ccccc1)NC(=O)n1ccnc1` (centres undefined), the K obs / 1 amounted to 2070 M⁻¹ s⁻¹. In turn, `COC(=O)C(Cc1cccc(C(F)(F)F)c1)NC(=O)S(=O)(=O)O` (racemic) registered a K obs / 1 of 13 M⁻¹ s⁻¹.

`COC(=O)C(Cc1ccccc1)NC(=O)ON1C(=O)CCC1=O` (centres undefined) displayed a K obs / 1 of 6640 M⁻¹ s⁻¹. In the case of `O=C(Nc1cn(-c2cccc(C(F)(F)F)c2)cn1)ON1C(=O)CCC1=O`, the K obs / 1 amounted to 13500 M⁻¹ s⁻¹. The compound `O=C(NCCc1cccc(F)c1)S(=O)(=O)O` yielded a K obs / 1 of 18 M⁻¹ s⁻¹. `COC(=O)C(Cc1cccc(F)c1)NC(=O)n1ccnc1` (centres undefined) displayed a K obs / 1 of 318 M⁻¹ s⁻¹. `O=C(Nc1cn(-c2ccccc2)cn1)ON1C(=O)CCC1=O` had a K obs / 1 of 927 M⁻¹ s⁻¹. On to `O=C(Nc1cn(-c2ccccc2)cn1)n1ccccc1=O`, for which the K obs / 1 is 500 M⁻¹ s⁻¹. In the case of `O=C(Nc1cn(-c2cccc(F)c2)cn1)n1ccccc1=O`, the K obs / 1 amounted to 317 M⁻¹ s⁻¹.

The target of another experiment is T1, Neutrophil elastase (Homo sapiens). Briefly: Compound was evaluated for the inhibitory activity against human Leukocyte elastase; Inactive. A digest of the protocol: as §1
Take `O=C(Nc1ccccc1C(F)(F)F)n1ccnc1`: the “K obs / 1” value is “inactive”. On the same count and under the same terms, the value for `O=C(Nc1cccc(F)c1)n1ccnc1` was “inactive”; that for `O=C(NCc1cccc(F)c1)n1ccnc1` was “inactive”; that for `O=C(NCc1ccc(C(F)(F)F)cc1)n1ccnc1` was “inactive”. Regarding `O=C(Nc1cccc(C(F)(F)F)c1)n1ccnc1`, the “K obs / 1” value is “inactive”. For `O=C(NCc1cccc(C(F)(F)F)c1)n1ccnc1`, the “K obs / 1” value was “inactive”.

A further experiment shares this target. The experiment in a line: Inhibitory activity against human Leukocyte elastase; inactive (at 243-fold excess of inhibitor over enzyme).
For the compound `O=C(NCc1cccc(F)c1)S(=O)(=O)O`, the “K obs / 1” value is “inactive”. In the case of `O=C(Nc1cccc(C(F)(F)F)c1)S(=O)(=O)O`, the “K obs / 1” value was “inactive”. As to `O=C(NCc1cccc(C(F)(F)F)c1)S(=O)(=O)O`, the “K obs / 1” value was “inactive”.

Consider `O=C(Nc1ccccc1C(F)(F)F)S(=O)(=O)O`, for which the “K obs / 1” value was “inactive”. Still for that read-out and setting: the value for `O=C(Nc1ccc(C(F)(F)F)cc1)S(=O)(=O)O` was “inactive”; that for `O=C(Nc1ccccc1)S(=O)(=O)O` was “inactive”; that for `O=C(Nc1cccc(F)c1)S(=O)(=O)O` was “inactive”. As for `O=C(Nc1ccc(Cl)cc1)S(=O)(=O)O`, the “K obs / 1” value is “inactive”. For `O=C(Nc1cccc(Cl)c1)S(=O)(=O)O`, the “K obs / 1” value was “inactive”.
